SUMO1 PPI mod: modulators of SUMO1 protein-protein interactions, primary screen, biochemical, uHTS. actives 0.33% (n = 360,000). SUMO1 binding to a labelled peptide, TR-FRET, 1 h. Small ubiquitin-related modifier 1 (Homo sapiens), P63165. inhibition, % at 20 µM; in the data active = inhibition above about 37%
Target sequence (P63165 whole entry, looked up): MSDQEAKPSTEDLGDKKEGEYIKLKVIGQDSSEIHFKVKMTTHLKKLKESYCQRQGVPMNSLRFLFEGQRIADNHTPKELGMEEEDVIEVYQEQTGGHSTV
STEP inh: STEP phosphatase inhibitors, primary screen, biochemical, fluorescence intensity, uHTS | actives 0.25% (n = 360,000) | Tyrosine-protein phosphatase non-receptor type 5 (Homo sapiens), P54829 | recombinant STEP, OMFP fluorogenic substrate | AID 588621, 2011 | inhibition, % at 20 µM;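 active = inhibition at 20 µM, scaled per plate between control wells, above about 37%, limit read from the data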
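Measure: Control-normalized % inhibition with plate pattern correction | Test system: STEP phosphatase, cell-free reaction | Medium: pH 6.0 Bis-Tris with DTT and Tween 20 | Technique: Fluorescence, 480/540 nm | Times: Reaction 20 min, ambient temperature | Doses: Single compound dose of 20 µM, 1% DMSO final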
DNMT1 block: human DNMT1 methyltransferase inhibitors, primary screen, biochemical, molecular beacon, fluorescence, HinP1I cleavage, uHTS; inhibition (reported as % activation of signal), % at 10 µM; actives 0.83% (n = 360,000); AID 588458, 2011; in the data active = inhibition above about 50%
Scp-1 inhibitor: Scp-1 phosphatase inhibitors, primary screen, biochemical, colorimetric, uHTS; Carboxy-terminal domain RNA polymerase II polypeptide A small phosphatase 1 (Homo …; Recombinant Scp1, phosphopeptide, malachite green phosphate absorbance; inhibition, % at 20 µM; actives 0.88% (n = 340,000); AID 493091, 2011;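 active = inhibition above about 50% at 20 µM, limit read from the data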
Target sequence (Q9GZU7 76-261 limits assumed): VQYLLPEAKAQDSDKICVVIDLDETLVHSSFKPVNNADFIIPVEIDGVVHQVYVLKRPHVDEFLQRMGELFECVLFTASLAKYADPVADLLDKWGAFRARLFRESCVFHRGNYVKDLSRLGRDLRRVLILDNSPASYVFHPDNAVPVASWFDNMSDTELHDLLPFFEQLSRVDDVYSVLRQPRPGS
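Incubation: 45 min enzyme reaction at room temperature / System: truncated SCP-1 phosphatase (76-261aa) / Reagent: Phospho 17-mer peptide substrate / Buffer or medium: Acidic Tris acetate buffer with magnesium and detergent / Signal: absorbance at 630 nm / Doses: one concentration, 20 µM, with 1.0% DMSO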
LMPTP inh: LMPTP phosphatase inhibitors, primary screen, biochemical, fluorescence intensity, uHTS | recombinant LMPTP-A, OMFP fluorogenic substrate | actives 0.22% (n = 360,000) | Low molecular weight phosphotyrosine protein phosphatase (Homo sapiens), P24666 | AID 651560, 2012 | inhibition, % at 20 µM;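 active = compounds that cut the enzyme signal by at least half of the control window in the single-dose screen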
Target sequence (P24666 whole entry, looked up): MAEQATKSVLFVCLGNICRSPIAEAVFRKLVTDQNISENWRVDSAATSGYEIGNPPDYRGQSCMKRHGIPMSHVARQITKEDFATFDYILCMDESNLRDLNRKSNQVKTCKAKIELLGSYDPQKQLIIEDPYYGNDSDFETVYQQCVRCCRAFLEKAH
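test system = LMPTP-A | amount = 0.625 nM LMPTP-A final | reagent = fluorogenic phosphatase substrate OMFP at 400 µM final | incubation = 50 min at room temperature | benchmarks = no-enzyme low control, uninhibited high control | medium = Bis-Tris pH 6.0, DTT, detergent | signal = fluorescence intensity of OMFP turnover product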
Of the large screens only hits and unclear results are named; the others gave an inactive call. In the library only some 1.7% were active in any assay of this set; here they are far more common.

COCCn1c(C)cc(C(=O)COC(=O)c2cccc(O)c2)c1C	none
O=C(Cc1ccccc1)N/N=C/c1ccc(OC(=O)/C=C\c2ccco2)cc1	none
O=C(O)COc1ccc(/C=N/NC(=O)c2ccc(-c3csc(Nc4ccc(Cl)cc4)n3)cc2)cc1	SUMO1 PPI mod 120.6, STEP inh 93.4, Scp-1 inhibitor 100.0, LMPTP inh 92.0
C/C(N)=C(/C#N)C(=O)COc1ccc(Cl)cc1Cl	SUMO1 PPI mod 61
O=C(COc1ccccc1C(=O)N/N=C\c1ccc(O)c(O)c1)N/N=C/c1ccc(O)c(O)c1	Scp-1 inhibitor 61.4
O=C1/C(=C/c2ccco2)SC(=S)N1c1cccnc1	SUMO1 PPI mod 107.4, STEP inh 78.8, DNMT1 block 99.4, Scp-1 inhibitor 87.0, LMPTP inh 74.7
CCOc1ccc(CCN2C(=O)C(=O)N([C@@H](CC(C)C)CN3CCC[C@H]3CN3C(=O)C(=O)NC[C@@H]3Cc3ccccc3)C[C@@H]2Cc2ccccc2)cc1	none (no result: STEP inh, DNMT1 block, Scp-1 inhibitor)
O=C1C=C(Nc2ccccc2C(=O)O)c2ccccc2C1=O	DNMT1 block 55
Cc1ccc(NS(=O)(=O)c2cc(NC(=O)C(C)Oc3ccccc3)ccc2C)c(C)c1 (centres undefined)	none
O=C(Nc1cccc(S(=O)(=O)NC2=NCCCCC2)c1)c1cc(-c2ccco2)nc2ccccc12	DNMT1 block 97, Scp-1 inhibitor 90
OC[C@@H]1CN(Cc2ccccc2)C[C@H](n2ccc3c(N4CCCC4)ncnc32)O1	none (no result: Scp-1 inhibitor)
O=C(NCc1ccccn1)c1cccc(S(=O)(=O)N2CCCCC2)c1	none
CC(Nc1nc(-c2ccccc2F)nc2ccccc12)c1ccccc1 (centres undefined)	LMPTP inh 74
Cc1ccc(NC(=O)CSc2nc(N)cc(=O)[nH]2)cc1S(=O)(=O)N1CCCCC1	SUMO1 PPI mod 38.9
CC(C)Oc1ccc(CNC(=O)CCC(=O)N2CCSc3ccccc32)cc1	none
Cc1ccc(Cn2nc(C)c(NC(=O)CSc3nc4c(c(C(F)(F)F)n3)CCc3ccccc3-4)c2C)cc1	none
O=C(c1ccoc1)N1CCN(c2cc(-c3cccc(F)c3)nc3cc(-c4cccc(Cl)c4)nn23)CC1	none (no result: Scp-1 inhibitor)
O=C(Cc1ccsc1)NNC(=O)c1ccccc1O	none
CCN(CC(=O)Nc1ccccc1OC)C(=O)CCc1ccccc1	SUMO1 PPI mod 40.5
CC(C)NC(=O)c1cc(C2CCCCN2C(=O)OCCF)on1 (centres undefined)	none (no result: Scp-1 inhibitor)
O=S(=O)(Nc1cc(Sc2ncn[nH]2)c(O)c2ccccc12)c1ccccc1	SUMO1 PPI mod 84.7
COCCNS(=O)(=O)c1cc(-c2nn(C)c(=O)c3ccccc23)ccc1C	none
CC1=NOC(=O)/C1=C\c1ccc(-c2ccc(Br)cc2)o1	DNMT1 block 61
CCOc1ccc(Br)cc1C(=S)N1CCCC1	none
Cc1cc(NC(=O)CN2C(=O)NC(c3ccccc3)(c3ccc(C)c(C)c3)C2=O)no1 (centres undefined)	none
C/C(=N\NC(=O)c1ccco1)c1ccc(NC(=O)C(F)(F)F)cc1	none
Cc1ccc(N2C(=O)c3cccc4c(N)ccc(c34)C2=O)c2cccnc12	Scp-1 inhibitor 67
CCCn1c(SCC(=O)Nc2ccc3c(c2)OCO3)n[nH]c1=O	SUMO1 PPI mod 35
CCn1nc(C)cc1C(=O)N1CCCC(Nc2ccc(C(C)C)cc2)C1 (centres undefined)	none
CCCCN(C(=O)c1cc(-c2ccco2)nc2ccccc12)c1c(N)n(CCC)c(=O)[nH]c1=O	DNMT1 block 53, Scp-1 inhibitor 61
CC(NCC(O)COCc1ccc(Cl)cc1)c1ccccc1 (centres undefined)	SUMO1 PPI mod 64.7
CN(C)c1ccc(C=Cc2nccc3ccccc23)cc1	DNMT1 block 68.7 (no result: Scp-1 inhibitor)
CCOC(=O)C1=C(COC(=O)[C@H](C)NS(=O)(=O)c2ccc(NC(C)=O)cc2)NC(=O)NC1C (some centres undefined)	none
Cc1c(/C=C2\SC(=O)N(CC(=O)Nc3ccc4c(c3)OCO4)C2=O)c2ccccc2n1C	none
N#CCC(=O)Nc1ccc(C(=O)OCC(=O)NC(=O)NCc2ccco2)cc1	none
CN(C)c1ccc(C=c2c3ccccc3n3c2c2c([n+]3C)CCCC2)cc1	LMPTP inh 53
O=C(CN1C(=O)/C(=C2\SC(=S)N(CCS(=O)(=O)O)C2=O)c2ccccc21)Nc1cccc(Br)c1	STEP inh 98, Scp-1 inhibitor 101, LMPTP inh 83
COc1ccc(Cl)cc1Nc1nc(-c2sc(NC(=O)C(C)(C)C)nc2C)cs1	SUMO1 PPI mod 87.5
COc1cc2c(cc1OC)C(=O)C(Br)CC2 (centres undefined)	SUMO1 PPI mod 111.4, DNMT1 block 83.0 (no result: Scp-1 inhibitor)
O=C(CSc1ccsc1[N+](=O)[O-])NCc1ccccc1	none
CC1CCCN(CCCNC(=O)C2CC(=O)N(c3ccc(F)c(Cl)c3)C2)C1 (centres undefined)	SUMO1 PPI mod 42
O=C(COc1coc(CN2CCN(c3ccc(F)cc3)CC2)cc1=O)Nc1ccccc1	none
Nc1c(C(=O)NCc2ccccc2)c2nc3ccccc3nc2n1CCCN1CCOCC1	SUMO1 PPI mod 43
CN(c1ccc(Cl)cc1)c1cc(=O)n(C)c2ccccc12	none
COc1ccc(-c2cnc3c(NC=O)cc(-c4cccc(NS(C)(=O)=O)c4)cn23)cc1OC	none (no result: Scp-1 inhibitor)
CCOC(=O)C1CCN(S(=O)(=O)c2ccc3c(c2)CC(=O)N3C)CC1	Scp-1 inhibitor 69.2
CCCCN(CC)Cc1ccc(CNC(=S)Nc2ccc(C)cc2Cl)o1	none
O=C(CN1CCN(S(=O)(=O)c2ccc(F)cc2)CC1)c1ccc(O)c(O)c1	LMPTP inh 66
C#CCOCCOCCOCCNc1nc(N2CCN(C(=O)CCCCCCCCCCNC(=O)[C@@H](CCSC)n3cc(CCO)nn3)CC2)nc(N2CCN(C(=O)CCCCCCCCCCNC(=O)[C@H]([C@@H](C)CC)n3cc(CCCCN=C(N)N)nn3)CC2)n1	SUMO1 PPI mod 90
Cc1cc2cc(C)c(NCCNC(=O)c3cccs3)nc2cc1C	SUMO1 PPI mod 50
O=C(NCCCN1CCCC1=O)C1CCN(S(=O)(=O)c2ccc(Cl)cc2)CC1	SUMO1 PPI mod 38
Cc1c(C(=O)O)sc2nc(/C=C/c3ccccc3OC(F)F)[nH]c(=O)c12	none
COc1ccc2nc(C)cc(Nc3ccc(N4CCOCC4)cc3)c2c1	none
Cn1c(/N=C/c2c(O)ccc3ccccc23)nc2ccccc21	SUMO1 PPI mod 82
CCOC(=O)c1cnn(-c2ccc(C)cc2)c1N	none
COc1cc(-c2ccc3oc(-c4ccsc4)cc(=O)c3c2)cc(OC)c1OC	none
Cc1cccc(N2CCN(C(=O)c3cc4c(=O)n(C)c5ccccc5c4n3C)CC2)c1C	none
